Laboratory results as given in ChEMBL document CHEMBL1155205, “Structure-activity relationship of isoform selective inhibitors of Rac1/1b GTPase nucleotide binding” (Bioorg Med Chem Lett, 2009).
Counter-ions that a name gives are not always drawn.

Columns and labels:
HEK293 = test: Inhibition of Rac GTPase activation in Rac1b overexpressing human HEK293 cells at 50 uM after 5 mins by G-LISA assay; assay type: cell-based
Summary of the method: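 HEK293 cells overexpressing human Rac1b were grown 5 days in MEM with 10% FBS, L-glutamine and antibiotics. Cells were then exposed to compound or solvent for 5 min. Rac1b GTP loading was measured with a Rac activation kit using a Rac-specific antibody (G-LISA).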

[1] = biological target: T1, Cell division control protein 42 homolog (Homo sapiens, UniProt P60953); test: Inhibition of Cdc42 GTPase activity assessed as incorporation of BODIPY-GTP at 50 uM after 40 mins by nucleotide binding competition assay
Summary of the method: (§1)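 Bacterially expressed GST-Cdc42 preincubated 10 min at 20 °C in 20 mM Tris pH 8.6, 50 mM NaCl, 1 mM MgCl2. No GEF was added (intrinsic exchange). BODIPY-GTP was then added with or without compound. Fluorescence was read at ex 485/em 538 nm before and after addition. Maximal RFU at 40 min was compared with control. Means of at least three independent experiments, with SEM.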
Target sequence in this assay (P60953 whole entry, looked up): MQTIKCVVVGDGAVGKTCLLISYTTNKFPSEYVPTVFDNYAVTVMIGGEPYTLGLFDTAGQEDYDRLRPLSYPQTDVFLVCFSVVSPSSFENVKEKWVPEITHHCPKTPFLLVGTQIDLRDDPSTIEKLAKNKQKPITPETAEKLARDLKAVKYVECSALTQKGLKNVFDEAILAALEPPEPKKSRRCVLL

[2] = Selectivity of IC50 for Rac1 GTPase activity to IC50 for Rac1b GTPase activity
Summary of the method: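 Ratio of IC50s for inhibiting BODIPY-GTP binding to bacterially expressed GST-Rac1 and GST-Rac1b. Rac1 binding was stimulated by His6-Tiam1 DH/PH, while Rac1b used intrinsic exchange. Protein was pre-incubated 10 min at 20 °C in 20 mM Tris pH 8.6, 50 mM NaCl, 1 mM MgCl2, then BODIPY-GTP ± compound was added. Fluorescence (ex 485/em 538 nm) was read as maximal RFU at 40 min; means of ≥3 independent experiments.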

[3] = biological target: T2, Ras-related C3 botulinum toxin substrate 1 (Homo sapiens, UniProt P63000); test: Inhibition of Rac1 GTPase activity assessed as incorporation of BODIPY-GTP after 40 mins by nucleotide binding competition assay
[4] = biological target: T1, Cell division control protein 42 homolog; test: Inhibition of Cdc42 GTPase activity assessed as incorporation of BODIPY-GTP after 40 mins by nucleotide binding competition assay; summary of the method: as §1
Target sequence in this assay (P60953 whole entry): as the sequence (P60953 whole entry, looked up) above

[5] = biological target: T2, Ras-related C3 botulinum toxin substrate 1; test: Inhibition of Rac1b GTPase activity assessed as incorporation of BODIPY-GTP after 40 mins by nucleotide binding competition assay

| SMILES | inhibition (HEK293) [%] | inhibition [1] [%] | IC50 [4] [µM] | further results |
| --- | --- | --- | --- | --- |
| C[n+]1cc2c(O)c(O)ccc2c2ccc3cc(O)c(O)cc3c21 | < 20 | 73 |  |  |
| COc1cc2cc(-c3cccc(C(C)=O)c3)[n+](C)c(C)c2cc1OC |  | 7 |  |  |
| COc1ccc2cc3[n+](cc2c1OC)CCc1cc2c(cc1-3)OCO2 |  | 8 |  |  |
| C[n+]1cc2c3c(ccc2c2ccc4cc5c(cc4c21)OCO5)OCO3 | 50 | 63 |  | Ratio IC50 [2]: 13 |
| Nc1nc2c(ncn2[C@H]2O[C@@H](COP(=O)(O)OP(=O)(O)O)[C@H](O)[C@@H]2O)c(=O)[nH]1 |  |  | 1.4 | IC50 [3]: 2.7 µM; IC50 [5]: 1.8 µM |
| COc1cc2cc(-c3ccc4c(c3)OCO4)nc(C)c2cc1OC |  | 14 |  |  |
| COc1cc2cc(-c3ccc(O)c(O)c3)[n+](C)c(C)c2cc1OC |  | 5 |  |  |
| COc1ccc2c(c[n+](C)c3c4cc(O)c(O)cc4ccc23)c1OC | 39 | 38 | 73 |  |
| COc1ccc2c(c[n+](C)c3c4cc5c(cc4ccc23)OCO5)c1OC [CHELERYTHRINE CHLORIDE] | 40 | 35 | > 100 | IC50 [3]: > 100 µM; Ratio IC50 [2]: > 14; IC50 [5]: 7 µM |
| Cc1c2cc(O)c(O)cc2cc(-c2ccc(O)c(O)c2)[n+]1C |  | 12 |  |  |
| COc1cc2cc3c4ccc(OC)c(OC)c4cc[n+]3c(C)c2cc1OC |  | 23 |  |  |
| Cc1nc(-c2ccc(O)c(O)c2)cc2cc(O)c(O)cc12 |  | 15 |  |  |
| COc1ccc2cc3[n+](cc2c1OC)CCc1cc(O)c(O)cc1-3 | 35 | 31 | > 100 | IC50 [3]: 63 µM; IC50 [5]: 31 µM |
| Oc1cc2c(cc1O)-c1cc3ccc(O)c(O)c3c[n+]1CC2 | < 20 | > 100 | 6 |  |
| COc1cc2c(cc1OC)-c1cc3ccc(OC)c(OC)c3c[n+]1CC2 |  | 8 |  |  |
| COc1ccc2c(c1OC)CN1CCc3cc4c(cc3C1C2)OCO4 (racemic) |  | 4 |  |  |
| COc1ccc2c(c1OC)C(c1ccccc1)N1CCc3cc4c(cc3C1C2)OCO4 (centres undefined) |  | 9 |  |  |
| COc1cc2cc(-c3cccc(C(C)=O)c3)nc(C)c2cc1OC |  | 7 |  |  |
| Oc1cc2c(cc1O)C1Cc3ccc(O)c(O)c3CN1CC2 (centres undefined) [TETRAHYDROXYCANADINE HYDROCHLORIDE] | < 20 |  | > 100 |  |
| Cc1c2cc(O)c(O)cc2cc2c3ccc(O)c(O)c3cc[n+]12 | < 20 | 70 | 26 |  |
| COc1cc2cc(-c3ccc(O)c(O)c3)nc(C)c2cc1OC | 61 | 15 | > 100 |  |
| COc1cc2cc(-c3ccc(Cl)c(Cl)c3)nc(C)c2cc1OC |  | 5 |  |  |
| COc1cc2cc(-c3ccc4ccccc4c3)nc(C)c2cc1OC | < 20 | 29 | > 100 |  |
| COc1cc2cc(-c3ccc4c(c3)OCO4)[n+](C)c(C)c2cc1OC |  | 0.3 |  |  |
